From PMC4160413 (Cancer cell, 2014)
Like-named read-outs stand apart in the source and are kept apart here.

What was measured:
[1] = same dose (20 mg/kg); ref Carol et al., 2011; cited from earlier work
MYCN-Aurora A complex = target: T1, MYCN-Aurora A complex (Homo sapiens, UniProt O14965); assay: MYCN immunoprecipitation; format: cell-based; conditions: for dissociation of the MYCN-Aurora A complex: IMR32 cells, 2 hr drug, MG-132 4 hr
T1 sequence (O14965 1-403): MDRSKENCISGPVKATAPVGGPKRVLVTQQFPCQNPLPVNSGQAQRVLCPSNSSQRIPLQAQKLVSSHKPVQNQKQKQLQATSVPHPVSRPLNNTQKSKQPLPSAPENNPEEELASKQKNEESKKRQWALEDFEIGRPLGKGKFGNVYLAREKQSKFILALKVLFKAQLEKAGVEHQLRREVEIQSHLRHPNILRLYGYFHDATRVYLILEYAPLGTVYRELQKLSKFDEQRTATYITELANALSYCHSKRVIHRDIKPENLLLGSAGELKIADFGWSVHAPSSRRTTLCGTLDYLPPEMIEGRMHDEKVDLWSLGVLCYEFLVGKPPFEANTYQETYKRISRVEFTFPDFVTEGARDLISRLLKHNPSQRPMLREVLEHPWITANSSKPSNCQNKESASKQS

SK-N-BE(2) cells = assay: Cell cycle by flow cytometry; format: cell-based
Procedure, shortened: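 SK-N-BE(2) cells in RPMI with 10% FBS, exposed to test compound for the stated time. EdU pulse before harvest: 2 hours per methods, 1 hr in the 6 hr, 1 μM experiment. Detection used the Click-iT EdU flow kit plus propidium iodide staining, read on a FACSCalibur. Gating was done in Cytobank.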

MYCN and p-Histone H3 = assay: Immunoblot screen of MYCN and p-H3 in Kelly cells; format: cell-based; conditions: 1 μM, 24 hr
Procedure, shortened: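 Kelly cells in RPMI with 10% FBS, given one of 32 compounds at 1 μM for 24 hr. Lysis in Cell Signaling buffer with 1% SDS, then sonication and boiling in LDS sample buffer. Immunoblots probed for MYCN, Histone H3, P-Histone H3 (S10), Aurora A and GAPDH. Bands quantified by densitometry and expressed as percent of untreated control.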

Aurora A = target: T2, Aurora A (Homo sapiens, UniProt O14965, T287D); assay: In vitro kinase assay with purified Aurora A protein; format: biochemical; conditions: structure-activity comparison
T2 sequence (O14965 123-390 T287D): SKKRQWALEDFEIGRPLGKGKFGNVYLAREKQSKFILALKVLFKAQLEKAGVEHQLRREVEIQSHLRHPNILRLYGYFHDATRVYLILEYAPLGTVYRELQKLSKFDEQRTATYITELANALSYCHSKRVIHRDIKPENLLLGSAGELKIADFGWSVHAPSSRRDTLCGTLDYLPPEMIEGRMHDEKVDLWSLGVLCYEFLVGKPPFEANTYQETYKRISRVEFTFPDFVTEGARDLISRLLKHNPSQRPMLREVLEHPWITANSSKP

MYCN [2] = assay: Immunoblot of MYCN protein in SK-N-BE; format: cell-based; conditions: SK-N-BE(2) cells, 1 μM, 24 hr
MYCN [3] = assay: Immunoblot of MYCN in SHEP cells expressing MYCN WT or T58A/S62A; format: cell-based; conditions: 24 hr; for wild-type MYCN protein level: SHEP MYCN WT
[4] = test system: MYCN-amplified SMS-KCN xenografts; assay: MYCN-amplified SMS-KCN neuroblastoma xenograft; format: in vivo, mice; conditions: 60 mg/kg for 2 days
Procedure, shortened: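 NOD scid gamma mice received 10⁶ SMS-KCN cells in growth media with 50% Geltrex, implanted into the renal capsule. Tumors were palpable at 21 days post implantation. Mice were then dosed at 60 mg/kg for two days, and tumors were harvested and flash frozen. MYCN protein was measured by immunoblot and compared by two-tailed Student's t-test (mean ± SEM).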

[5] = Pharmacokinetic study in mice; format: in vivo
Procedure, shortened: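 Test compound formulated at 20 mg/ml in 7.5% DMSO / 92.5% PEG300 and given to mice. Compound levels determined by LC-MS/MS.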

[6] = test system: panel 169 distinct tumor-derived cell lines; assay: Screen of 169 tumor-derived cell lines; format: cell-based; conditions: for susceptibility of MYCN-amplified versus non-amplified cell lines: 93 lines with MYCN copy number
[7] = test system: MYCN-expressing SHH-subtype medulloblastoma allograft; assay: SHH-subtype medulloblastoma subcutaneous allograft; format: in vivo, mice; conditions: 25 mg/kg twice per week
Procedure, shortened: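 Homozygous nu/nu mice carried flank subcutaneous allografts of SHH-subtype MYCN-expressing medulloblastoma (10⁶ cells per mouse). Dosing began at 25 mm³ tumor volume (~14 days): vehicle (5% DMSO in PEG300; n=6) or 25 mg/kg (formulated at 7.5 mg/ml; n=4), intraperitoneally twice weekly for up to three weeks. Endpoint was 2.0 cm maximum tumor length. Tumor burden compared by two-tailed t-test, survival by log-rank test.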

[8] = test system: SK-N-BE(2) MYCN-amplified neuroblastoma cells; assay: CyQUANT viability assay, 72 hr, SK-N-BE; format: cell-based; conditions: read-out: cellular EC50 at 72 hr
[9] = test system: GFP- and MYCN-transduced SH-EP neuroblastoma cells; assay: Viability of SHEP cells transduced with MYCN or GFP, 72 hr; format: cell-based; conditions: MYCN- vs GFP-transduced SH-EP
[10] = test system: Kelly MYCN-amplified neuroblastoma cells; assay: CyQUANT viability assay, 72 hr, Kelly; format: cell-based; conditions: read-out: cellular EC50 at 72 hr
[11] = CD532 1 μM 4 hr, MLN8237 0.1 μM 4 hr, JQ1 2 μM 24 hr

Row | SMILES | dissociation of the MYCN-Aurora A complex (MYCN-Aurora A complex) | cell cycle effect (SK-N-BE(2) cells; 1 μM, 4 or 6 hr) | cell cycle effect (SK-N-BE(2) cells; [11]) | Histone H3 phosphorylation (MYCN and p-Histone H3) | MYCN protein level (MYCN and p-Histone H3) | cell-free potency against Aurora A relative to CD532 (Aurora A) | efficacy against MYCN (MYCN loss) relative to CD532 (MYCN [2]) | wild-type MYCN protein level (MYCN [3]) | susceptibility of MYCN-amplified versus non-amplified cell lines [6] | other results
1 | COc1cc(Nc2ncc3c(n2)-c2ccc(Cl)cc2C(c2c(F)cccc2OC)=NC3)ccc1C(=O)O [MLN8237] | only modestly disrupted | G2/M arrest | accumulation of cells in G2 and M phase | blocked Histone H3 phosphorylation | very modest effects | – | – | – | – | AUC0-24 [1]: 78.4 µM·h
2 | Cc1cc(Nc2cc(C3CCCC3)[nH]n2)nc(Nc2ccc(NC(=O)Nc3cccc(C(F)(F)F)c3)cc2)n1 [CD15] | – | – | – | – | – | maintained | maintained | – | – | –
3 | Cc1cc(Nc2cc(N3CCN(C)CC3)nc(Sc3ccc(NC(=O)C4CC4)cc3)n2)[nH]n1 [VX-680] | – | G2/M arrest | – | blocked Histone H3 phosphorylation | very modest effects | – | – | little effect | – | –
4 | O=C(Nc1ccc(Nc2nccc(Nc3cc(C4CCCC4)[nH]n3)n2)cc1)Nc1cccc(C(F)(F)F)c1 [CD532] | dose-dependent and complete dissociation | potent loss of S-phase entry | rapid and potent loss of S-phase | – | – | – | – | dose-dependently decreased | significantly more susceptible | MYCN protein level in xenograft tumors [4]: decreased levels of MYCN protein; serum half-life [5]: ~ 1.5 hr; AUC0-24 ([5]; 20 mg/kg): 27 µM·h; MYCN-MAX binding (MYCN-Aurora A complex; specificity control): did not affect; EC50s in cell line panel ([6]; most cell lines): nanomolar range; tolerability of dosing regimen [7]: without obvious short or long-term toxicity or weight loss; MYCN levels in tumors ([7]; intraperitoneal): substantially reduced MYCN levels; survival ([7]; intraperitoneal): extended survival; tumor burden ([7]; intraperitoneal): reduced tumor burden; MYCN T58A/S62A protein degradation (MYCN [3]; SHEP MYCN T58A/S62A): less effective; EC50 [8]: 223 nM; effect of MYCN transduction on sensitivity [9]: conferred sensitivity; EC50 [10]: 147 nM
5 | Cc1sc2c(c1C)C(c1ccc(Cl)cc1)=N[C@@H](CC(=O)OC(C)(C)C)c1nnc(C)n1-2 [JQ1, reference compound] | – | – | downregulation of MYCN, blockade of S-phase entry, and accumulation of cells in G0/G1 | – | – | – | – | – | significantly more susceptible | –
6 | O=C(Nc1ccccc1)Nc1ccc(Nc2nccc(Nc3cc(C4CCCC4)[nH]n3)n2)cc1 [CD25] | – | – | – | – | – | retained potency | less effective than CD532 | – | – | –
